# According to ChEMBL document CHEMBL4689842, “EUbOPEN Chemogenomics Library wave 1” (2021):
# Key:
# Assay type in all cases: toxicity, cell-based
# [1] = system: Fibroblast; assay: Multiplex assay against human fibroblast
# Method in brief: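 Live cells were stained at seeding with Hoechst33342, BioTracker Green Microtubule Cytoskeleton Dye, MitoTracker Red and Annexin V Alexa Fluor 680, then imaged on a CQ1 microscope at 37°C and 5% CO2 after compound addition. CellPathfinder machine-learning gating split cells into Hoechst high-intensity objects or normal cells. Normal cells were split into healthy, pyknosed or fragmented nuclei, and pyknosed cells into mitotic or apoptotic. Tubulin, mitochondrial-mass and membrane-permeability phenotypes are per cents of healthy-nucleus cells.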
# [2] = system: HEK-293T; assay: Incucyte cell viability with HEK293T; conditions: human, 10 µM, compound concentration 10 uM; note: filed as whole numbers so only -1 and 0 and 1 occur
# [3] = system: U2OS; assay: Incucyte cell viability with U2OS; conditions: human, 10 µM, compound concentration 10 uM; note: filed as whole numbers so only -1 and 0 and 1 occur
# [4] = 12 h, 1 µM, compound concentration 1 uM, replicate 1
# [5] = 12 h, 1 µM, compound concentration 1 uM, replicate 2
# [6] = 12 h, 10 µM, compound concentration 10 uM, replicate 1
# [7] = 12 h, 10 µM, compound concentration 10 uM, replicate 2
# [8] = 24 h, 1 µM, compound concentration 1 uM, replicate 1
# [9] = 24 h, 1 µM, compound concentration 1 uM, replicate 2
# [10] = 24 h, 10 µM, compound concentration 10 uM, replicate 1
# [11] = 24 h, 10 µM, compound concentration 10 uM, replicate 2
# [12] = 48 h, 1 µM, compound concentration 1 uM, replicate 1
# [13] = 48 h, 1 µM, compound concentration 1 uM, replicate 2
# [14] = 48 h, 10 µM, compound concentration 10 uM, replicate 1
# [15] = 48 h, 10 µM, compound concentration 10 uM, replicate 2
# [16] = 0 h, replicate number 1, timepoint 0 hours
# [17] = 6 h, replicate number 2, timepoint 6 hours
# [18] = 12 h, replicate number 1, timepoint 12 hours
# [19] = 18 h, replicate number 1, timepoint 18 hours
# [20] = 24 h, replicate number 1, timepoint 24 hours
compound,measurement,setting,value
CN(c1cc(C(F)(F)F)nc(OCCC(=O)O)n1)c1cccc2c1CCC2,Population Apoptotic (%),[1]; [4],70%
same,Population Fragmented Nuclei (%),[1]; [4],18%
same,Population Healthy Nuclei (%),[1]; [4],47%
same,Population Hoechst High Intensity Objects (%),[1]; [4],11%
same,Population Membrane Permeable-Phenotype (%),[1]; [4],17%
same,Population Mitochondria Different-Phenotype (%),[1]; [4],6%
same,Population Mitotic Cells (%),[1]; [4],29%
same,Population Normal (%),[1]; [4],88%
same,Population Pyknosed Nuclei (%),[1]; [4],33%
same,Population Tubulin-Different-Phenotype (%),[1]; [4],27%
same,Total Cell Count,[1]; [4],136
same,Population Apoptotic (%),[1]; [5],0%
same,Population Fragmented Nuclei (%),[1]; [5],9%
same,Population Healthy Nuclei (%),[1]; [5],80%
same,Population Hoechst High Intensity Objects (%),[1]; [5],12%
same,Population Membrane Permeable-Phenotype (%),[1]; [5],4%
same,Population Mitochondria Different-Phenotype (%),[1]; [5],20%
same,Population Mitotic Cells (%),[1]; [5],100%
same,Population Normal (%),[1]; [5],87%
same,Population Pyknosed Nuclei (%),[1]; [5],9%
same,Population Tubulin-Different-Phenotype (%),[1]; [5],28%
same,Total Cell Count,[1]; [5],65
same,Population Apoptotic (%),[1]; [6],61%
same,Population Fragmented Nuclei (%),[1]; [6],23%
same,Population Healthy Nuclei (%),[1]; [6],49%
same,Population Hoechst High Intensity Objects (%),[1]; [6],11%
same,Population Membrane Permeable-Phenotype (%),[1]; [6],25%
same,Population Mitochondria Different-Phenotype (%),[1]; [6],6%
same,Population Mitotic Cells (%),[1]; [6],38%
same,Population Normal (%),[1]; [6],88%
same,Population Pyknosed Nuclei (%),[1]; [6],27%
same,Population Tubulin-Different-Phenotype (%),[1]; [6],26%
same,Total Cell Count,[1]; [6],172
same,Population Apoptotic (%),[1]; [7],0%
same,Population Fragmented Nuclei (%),[1]; [7],13%
same,Population Healthy Nuclei (%),[1]; [7],86%
same,Population Hoechst High Intensity Objects (%),[1]; [7],14%
same,Population Membrane Permeable-Phenotype (%),[1]; [7],4%
same,Population Mitochondria Different-Phenotype (%),[1]; [7],10%
same,Population Mitotic Cells (%),[1]; [7],0%
same,Population Normal (%),[1]; [7],85%
same,Population Pyknosed Nuclei (%),[1]; [7],0%
same,Population Tubulin-Different-Phenotype (%),[1]; [7],30%
same,Total Cell Count,[1]; [7],71
same,Population Apoptotic (%),[1]; [8],54%
same,Population Fragmented Nuclei (%),[1]; [8],26%
same,Population Healthy Nuclei (%),[1]; [8],46%
same,Population Hoechst High Intensity Objects (%),[1]; [8],11%
same,Population Membrane Permeable-Phenotype (%),[1]; [8],28%
same,Population Mitochondria Different-Phenotype (%),[1]; [8],7%
same,Population Mitotic Cells (%),[1]; [8],45%
same,Population Normal (%),[1]; [8],88%
same,Population Pyknosed Nuclei (%),[1]; [8],27%
same,Population Tubulin-Different-Phenotype (%),[1]; [8],30%
same,Total Cell Count,[1]; [8],129
same,Population Apoptotic (%),[1]; [9],0%
same,Population Fragmented Nuclei (%),[1]; [9],4%
same,Population Healthy Nuclei (%),[1]; [9],95%
same,Population Hoechst High Intensity Objects (%),[1]; [9],8%
same,Population Membrane Permeable-Phenotype (%),[1]; [9],2%
same,Population Mitochondria Different-Phenotype (%),[1]; [9],13%
same,Population Mitotic Cells (%),[1]; [9],0%
same,Population Normal (%),[1]; [9],91%
same,Population Pyknosed Nuclei (%),[1]; [9],0%
same,Total Cell Count,[1]; [9],68
same,Population Apoptotic (%),[1]; [10],56%
same,Population Fragmented Nuclei (%),[1]; [10],14%
same,Population Healthy Nuclei (%),[1]; [10],60%
same,Population Hoechst High Intensity Objects (%),[1]; [10],7%
same,Population Membrane Permeable-Phenotype (%),[1]; [10],21%
same,Population Mitochondria Different-Phenotype (%),[1]; [10],3%
same,Population Mitotic Cells (%),[1]; [10],43%
same,Population Normal (%),[1]; [10],92%
same,Population Pyknosed Nuclei (%),[1]; [10],25%
same,Population Tubulin-Different-Phenotype (%),[1]; [10],34%
same,Total Cell Count,[1]; [10],198
same,Population Apoptotic (%),[1]; [11],0%
same,Population Fragmented Nuclei (%),[1]; [11],13%
same,Population Healthy Nuclei (%),[1]; [11],81%
same,Population Hoechst High Intensity Objects (%),[1]; [11],13%
same,Population Membrane Permeable-Phenotype (%),[1]; [11],3%
same,Population Mitochondria Different-Phenotype (%),[1]; [11],13%
same,Population Mitotic Cells (%),[1]; [11],100%
same,Population Normal (%),[1]; [11],86%
same,Population Pyknosed Nuclei (%),[1]; [11],5%
same,Population Tubulin-Different-Phenotype (%),[1]; [11],44%
same,Total Cell Count,[1]; [11],79
same,Population Apoptotic (%),[1]; [12],51%
same,Population Fragmented Nuclei (%),[1]; [12],35%
same,Population Healthy Nuclei (%),[1]; [12],41%
same,Population Hoechst High Intensity Objects (%),[1]; [12],20%
same,Population Membrane Permeable-Phenotype (%),[1]; [12],32%
same,Population Mitochondria Different-Phenotype (%),[1]; [12],2%
same,Population Mitotic Cells (%),[1]; [12],48%
same,Population Normal (%),[1]; [12],79%
same,Population Pyknosed Nuclei (%),[1]; [12],23%
same,Population Tubulin-Different-Phenotype (%),[1]; [12],38%
same,Total Cell Count,[1]; [12],147
same,Population Apoptotic (%),[1]; [13],33%
same,Population Fragmented Nuclei (%),[1]; [13],19%
same,Population Healthy Nuclei (%),[1]; [13],76%
same,Population Hoechst High Intensity Objects (%),[1]; [13],10%
same,Population Membrane Permeable-Phenotype (%),[1]; [13],16%
same,Population Mitochondria Different-Phenotype (%),[1]; [13],0%
same,Population Mitotic Cells (%),[1]; [13],66%
same,Population Normal (%),[1]; [13],90%
same,Population Pyknosed Nuclei (%),[1]; [13],4%
same,Population Tubulin-Different-Phenotype (%),[1]; [13],30%
same,Total Cell Count,[1]; [13],80
same,Population Apoptotic (%),[1]; [14],54%
same,Population Fragmented Nuclei (%),[1]; [14],25%
same,Population Healthy Nuclei (%),[1]; [14],67%
same,Population Hoechst High Intensity Objects (%),[1]; [14],14%
same,Population Membrane Permeable-Phenotype (%),[1]; [14],14%
same,Population Mitochondria Different-Phenotype (%),[1]; [14],3%
same,Population Mitotic Cells (%),[1]; [14],45%
same,Population Normal (%),[1]; [14],85%
same,Population Pyknosed Nuclei (%),[1]; [14],7%
same,Population Tubulin-Different-Phenotype (%),[1]; [14],19%
same,Total Cell Count,[1]; [14],175
same,Population Apoptotic (%),[1]; [15],40%
same,Population Fragmented Nuclei (%),[1]; [15],22%
same,Population Healthy Nuclei (%),[1]; [15],73%
same,Population Hoechst High Intensity Objects (%),[1]; [15],10%
same,Population Membrane Permeable-Phenotype (%),[1]; [15],15%
same,Population Mitochondria Different-Phenotype (%),[1]; [15],4%
same,Population Mitotic Cells (%),[1]; [15],60%
same,Population Normal (%),[1]; [15],89%
same,Population Pyknosed Nuclei (%),[1]; [15],4%
same,Population Tubulin-Different-Phenotype (%),[1]; [15],34%
same,Total Cell Count,[1]; [15],125
same,Growth Rate,[2]; [16],0
same,Growth Rate,[2]; [17],0
same,Growth Rate,[2]; [18],1
same,Growth Rate,[2]; [19],1
same,Growth Rate,[2]; [20],1
same,Growth Rate,[3]; [16],0
same,Growth Rate,[3]; [17],0
same,Growth Rate,[3]; [18],0
same,Growth Rate,[3]; [19],0
same,Growth Rate,[3]; [20],0
